Results published in ChEMBL document CHEMBL3877303 (J Med Chem, 2017).
Blank lines part the entries; values can stand above or below the molecule they belong to. Calls of active or inactive are those of the source. The calls are words filed in the database; no cut-off is given here.

Assays:
[1] = target: T1, Mast/stem cell growth factor receptor Kit (Homo sapiens, UniProt P10721); settings: GISTT1, 1 uM
[2] = target: T1, Mast/stem cell growth factor receptor Kit; settings: 1 uM
[3] = target: T1, Mast/stem cell growth factor receptor Kit; settings: 1 uM; remark: listed apart in the source
[4] = test system: Mast/stem cell growth factor receptor Kit (Homo sapiens), P10721 [L576P]; assay: Inhibition of Tel-fused c-KIT L576P mutant (unknown origin) expressed in BAF3 cells assessed as growth inhibition measured after 72 hrs by CellTiter-Glo or CCK8 assay; type: cell-based
Sequence of Mast/stem cell growth factor receptor Kit (Homo sapiens), P10721 [L576P] (P10721 whole entry L576P, the tested form may be a part): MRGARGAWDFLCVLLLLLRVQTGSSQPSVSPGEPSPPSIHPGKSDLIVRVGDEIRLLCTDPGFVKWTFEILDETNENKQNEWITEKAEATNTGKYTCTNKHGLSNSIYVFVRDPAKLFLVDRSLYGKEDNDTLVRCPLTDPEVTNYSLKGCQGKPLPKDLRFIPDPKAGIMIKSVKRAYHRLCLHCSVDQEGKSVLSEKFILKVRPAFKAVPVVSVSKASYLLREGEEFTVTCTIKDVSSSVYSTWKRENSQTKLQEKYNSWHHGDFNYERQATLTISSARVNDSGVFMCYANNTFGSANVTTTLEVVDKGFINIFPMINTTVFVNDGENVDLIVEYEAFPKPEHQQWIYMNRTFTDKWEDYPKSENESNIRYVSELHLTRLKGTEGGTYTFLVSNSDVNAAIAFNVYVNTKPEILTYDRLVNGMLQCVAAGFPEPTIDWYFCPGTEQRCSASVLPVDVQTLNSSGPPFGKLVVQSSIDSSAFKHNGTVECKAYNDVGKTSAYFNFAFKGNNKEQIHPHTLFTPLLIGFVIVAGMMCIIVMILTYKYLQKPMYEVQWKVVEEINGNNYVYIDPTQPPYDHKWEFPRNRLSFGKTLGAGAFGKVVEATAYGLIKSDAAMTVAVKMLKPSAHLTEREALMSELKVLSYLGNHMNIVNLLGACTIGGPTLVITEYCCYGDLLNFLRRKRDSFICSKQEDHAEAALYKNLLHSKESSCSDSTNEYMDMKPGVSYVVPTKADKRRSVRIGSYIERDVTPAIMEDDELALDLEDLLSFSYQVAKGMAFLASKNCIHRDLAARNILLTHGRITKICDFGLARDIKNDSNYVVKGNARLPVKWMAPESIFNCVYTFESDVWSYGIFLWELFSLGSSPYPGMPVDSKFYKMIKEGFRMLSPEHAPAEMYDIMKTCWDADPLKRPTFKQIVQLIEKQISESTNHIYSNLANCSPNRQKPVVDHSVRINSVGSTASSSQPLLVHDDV
Outline: (§1)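 BaF3 lines were made by retroviral transduction with kinase-fusion MSCV vectors packaged in HEK293T cells. Cells were selected with puromycin for 48 h, then selected again without IL-3 so growth depends on the introduced kinase. […] They were seeded at 1 to 2.5×10^4 cells/mL with compound dilutions and incubated 72 h. Viability was read by CellTiter-Glo luminescence or CCK-8 absorbance (450/655 nm), normalized to DMSO control; GI50 was curve-fitted from triplicate tests.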

KU812 cell line = assay: Induction of apoptosis in human KU812 cells assessed as cleavage of PARP at 0.1 to 3 uM by Western blot analysis; type: functional, cell-based
Outline: (§2)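 Cells were treated with DMSO or serially diluted compound for the indicated periods. They were washed in ice-cold PBS and lysed in RIPA buffer with protease/phosphatase inhibitors, and protein was quantified by BCA. Lysates were resolved by SDS-PAGE, transferred to PVDF and blocked in 5% milk/TBST. Blots were probed for PARP and caspase-3, with β-actin as loading control, and detected by ECL.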

[5] = target: Tyrosine-protein kinase Blk (Homo sapiens, UniProt P51451); assay: Inhibition of full length recombinant His-tagged human BLK cytoplasmic domain expressed in baculovirus expression system assessed as residual activity at 1 uM measured after 1 hr by FRET based Z'Lyte assay relative to control
Sequence of Tyrosine-protein kinase Blk (P51451 2-505 limits assumed): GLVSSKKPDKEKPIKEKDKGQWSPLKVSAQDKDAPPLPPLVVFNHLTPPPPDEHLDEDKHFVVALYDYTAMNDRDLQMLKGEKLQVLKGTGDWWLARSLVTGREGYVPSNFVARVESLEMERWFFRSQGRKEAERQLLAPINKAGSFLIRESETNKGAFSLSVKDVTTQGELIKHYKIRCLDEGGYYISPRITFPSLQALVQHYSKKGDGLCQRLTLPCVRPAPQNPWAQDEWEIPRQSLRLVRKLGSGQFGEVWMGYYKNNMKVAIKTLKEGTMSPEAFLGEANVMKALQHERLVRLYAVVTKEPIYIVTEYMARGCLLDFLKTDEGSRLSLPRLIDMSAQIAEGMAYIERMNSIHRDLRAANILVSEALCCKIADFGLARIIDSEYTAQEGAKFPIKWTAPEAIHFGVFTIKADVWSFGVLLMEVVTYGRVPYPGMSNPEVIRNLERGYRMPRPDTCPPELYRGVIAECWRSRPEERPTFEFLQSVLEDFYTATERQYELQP

[6] = test system: Mast/stem cell growth factor receptor Kit (Homo sapiens), P10721 [T670I]; assay: Inhibition of Tel-fused c-KIT T670I mutant (unknown origin) expressed in BAF3 cells assessed as growth inhibition measured after 72 hrs by CellTiter-Glo or CCK8 assay; type: cell-based
Sequence of Mast/stem cell growth factor receptor Kit (Homo sapiens), P10721 [T670I] (P10721 whole entry T670I, the tested form may be a part): as the sequence (P10721 whole entry L576P, the tested form may be a part) above, with P576L, T670I counted along it
Outline: as §1

GISTT1 [7] = assay: Induction of apoptosis in human GISTT1 cells assessed as cleavage of PARP at 0.1 to 3 uM by Western blot analysis; type: functional, cell-based
Outline: as §2

[8] = AUC (0 to t) in Sprague-Dawley rat at 10 mg/kg, po; type: ADME, organism-based; settings: in vivo
Outline: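 Male Sprague-Dawley rats aged six to eight weeks were fasted overnight and then dosed iv or orally. Blood (~0.2 mL) was drawn from the jugular vein into heparin and kept on ice. Sampling was at 1 min to 8 h for iv and 5 min to 24 h for oral. Plasma was separated by centrifugation at 2-8 °C and stored at -80 °C until analysis.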

[9] = Antiproliferative activity against human KU812 cells measured after 72 hrs by CellTiter-Glo or CCK8 assay; type: functional; settings: KU812, 72 h
[10] = target: Platelet-derived growth factor receptor beta (Homo sapiens, UniProt P09619); assay: Inhibition of Tel-fused PDGFR-beta (unknown origin) expressed in BAF3 cells assessed as growth inhibition measured after 72 hrs by CellTiter-Glo or CCK8 assay; type: cell-based
Sequence of Platelet-derived growth factor receptor beta (P09619 whole entry, the tested form may be a part): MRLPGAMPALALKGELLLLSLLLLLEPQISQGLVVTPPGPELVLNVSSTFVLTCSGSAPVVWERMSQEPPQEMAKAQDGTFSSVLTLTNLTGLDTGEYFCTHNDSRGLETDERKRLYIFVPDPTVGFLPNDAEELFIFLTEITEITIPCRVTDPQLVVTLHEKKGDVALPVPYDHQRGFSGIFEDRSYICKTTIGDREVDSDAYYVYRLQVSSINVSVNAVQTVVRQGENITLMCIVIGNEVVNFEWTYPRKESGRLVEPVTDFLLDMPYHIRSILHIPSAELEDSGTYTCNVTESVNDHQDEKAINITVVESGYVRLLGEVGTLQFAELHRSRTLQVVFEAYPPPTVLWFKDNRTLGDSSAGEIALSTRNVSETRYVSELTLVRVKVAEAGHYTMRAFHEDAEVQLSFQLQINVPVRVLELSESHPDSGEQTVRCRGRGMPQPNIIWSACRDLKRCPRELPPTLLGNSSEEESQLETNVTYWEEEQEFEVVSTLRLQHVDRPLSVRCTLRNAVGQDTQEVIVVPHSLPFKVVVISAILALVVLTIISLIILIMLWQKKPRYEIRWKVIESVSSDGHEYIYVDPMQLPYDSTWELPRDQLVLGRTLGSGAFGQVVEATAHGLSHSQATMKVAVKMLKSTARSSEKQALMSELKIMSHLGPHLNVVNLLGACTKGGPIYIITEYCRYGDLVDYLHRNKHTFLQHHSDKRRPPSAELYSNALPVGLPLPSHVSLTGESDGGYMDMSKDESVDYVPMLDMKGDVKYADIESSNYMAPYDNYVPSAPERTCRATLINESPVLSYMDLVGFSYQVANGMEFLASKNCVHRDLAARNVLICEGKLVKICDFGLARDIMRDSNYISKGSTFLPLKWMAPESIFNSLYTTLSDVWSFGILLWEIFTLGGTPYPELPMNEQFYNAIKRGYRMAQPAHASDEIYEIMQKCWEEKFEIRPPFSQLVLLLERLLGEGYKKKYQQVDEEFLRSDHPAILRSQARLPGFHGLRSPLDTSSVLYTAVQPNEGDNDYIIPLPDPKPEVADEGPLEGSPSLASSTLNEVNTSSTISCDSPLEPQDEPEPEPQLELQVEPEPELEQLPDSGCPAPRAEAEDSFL
Outline: as §1

[11] = Anticancer activity against human GISTT1 cells xenografted in nu/nu mouse assessed as tumor weight at 50 mg/kg, po administered daily via oral gavage measured 21 days post compound treatment (reference value: 2.86 g)
GIST882 = assay: Induction of apoptosis in human GIST882 cells assessed as increase in cleaved caspase-3 level at 0.1 to 3 uM by Western blot analysis; type: functional, cell-based
Outline: as §2

[12] = target: Discoidin domain-containing receptor 2 (Homo sapiens, UniProt Q16832); assay: Inhibition of recombinant His-tagged human DDR2 cytoplasmic domain expressed in baculovirus expression system measured after 1 hr by FRET based Z'Lyte assay
Sequence of Discoidin domain-containing receptor 2 (Q16832 whole entry, the tested form may be a part): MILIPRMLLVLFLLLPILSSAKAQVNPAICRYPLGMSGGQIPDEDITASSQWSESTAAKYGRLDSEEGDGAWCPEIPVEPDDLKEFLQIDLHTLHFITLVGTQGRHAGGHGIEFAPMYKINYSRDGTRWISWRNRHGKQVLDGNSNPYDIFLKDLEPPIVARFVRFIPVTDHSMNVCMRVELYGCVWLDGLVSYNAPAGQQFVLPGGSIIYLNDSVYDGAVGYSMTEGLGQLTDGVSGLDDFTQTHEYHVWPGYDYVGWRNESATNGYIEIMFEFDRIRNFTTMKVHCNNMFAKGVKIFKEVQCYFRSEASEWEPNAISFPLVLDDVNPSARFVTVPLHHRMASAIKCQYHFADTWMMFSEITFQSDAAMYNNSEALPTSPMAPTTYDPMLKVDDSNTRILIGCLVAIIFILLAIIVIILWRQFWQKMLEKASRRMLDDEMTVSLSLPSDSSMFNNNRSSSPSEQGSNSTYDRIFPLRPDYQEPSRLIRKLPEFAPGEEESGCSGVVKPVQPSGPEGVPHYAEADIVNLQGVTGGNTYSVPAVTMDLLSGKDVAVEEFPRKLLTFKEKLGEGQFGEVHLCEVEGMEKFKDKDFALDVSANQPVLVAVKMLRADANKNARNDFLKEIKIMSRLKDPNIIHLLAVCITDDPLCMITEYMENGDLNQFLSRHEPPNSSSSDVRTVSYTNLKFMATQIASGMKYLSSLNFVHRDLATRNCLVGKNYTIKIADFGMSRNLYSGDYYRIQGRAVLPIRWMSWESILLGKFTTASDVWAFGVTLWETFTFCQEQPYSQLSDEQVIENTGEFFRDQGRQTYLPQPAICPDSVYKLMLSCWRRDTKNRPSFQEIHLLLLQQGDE
Outline: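 Z'-LYTE FRET biochemical kinase assay run by Invitrogen on selected kinases identified from binding profiling; IC50 from dose-response.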

GISTT1 [13] = assay: Anticancer activity against human GISTT1 cells xenografted in nu/nu mouse assessed as tumor growth inhibition administered daily via oral gavage measured 21 days post compound treatment
[14] = target: Macrophage colony-stimulating factor 1 receptor (Homo sapiens, UniProt P07333); assay: Inhibition of recombinant His-tagged human CSF1R cytoplasmic domain expressed in baculovirus expression system assessed as residual activity at 1 uM measured after 1 hr by FRET based Z'Lyte assay relative to control
Sequence of Macrophage colony-stimulating factor 1 receptor (P07333 whole entry, the tested form may be a part): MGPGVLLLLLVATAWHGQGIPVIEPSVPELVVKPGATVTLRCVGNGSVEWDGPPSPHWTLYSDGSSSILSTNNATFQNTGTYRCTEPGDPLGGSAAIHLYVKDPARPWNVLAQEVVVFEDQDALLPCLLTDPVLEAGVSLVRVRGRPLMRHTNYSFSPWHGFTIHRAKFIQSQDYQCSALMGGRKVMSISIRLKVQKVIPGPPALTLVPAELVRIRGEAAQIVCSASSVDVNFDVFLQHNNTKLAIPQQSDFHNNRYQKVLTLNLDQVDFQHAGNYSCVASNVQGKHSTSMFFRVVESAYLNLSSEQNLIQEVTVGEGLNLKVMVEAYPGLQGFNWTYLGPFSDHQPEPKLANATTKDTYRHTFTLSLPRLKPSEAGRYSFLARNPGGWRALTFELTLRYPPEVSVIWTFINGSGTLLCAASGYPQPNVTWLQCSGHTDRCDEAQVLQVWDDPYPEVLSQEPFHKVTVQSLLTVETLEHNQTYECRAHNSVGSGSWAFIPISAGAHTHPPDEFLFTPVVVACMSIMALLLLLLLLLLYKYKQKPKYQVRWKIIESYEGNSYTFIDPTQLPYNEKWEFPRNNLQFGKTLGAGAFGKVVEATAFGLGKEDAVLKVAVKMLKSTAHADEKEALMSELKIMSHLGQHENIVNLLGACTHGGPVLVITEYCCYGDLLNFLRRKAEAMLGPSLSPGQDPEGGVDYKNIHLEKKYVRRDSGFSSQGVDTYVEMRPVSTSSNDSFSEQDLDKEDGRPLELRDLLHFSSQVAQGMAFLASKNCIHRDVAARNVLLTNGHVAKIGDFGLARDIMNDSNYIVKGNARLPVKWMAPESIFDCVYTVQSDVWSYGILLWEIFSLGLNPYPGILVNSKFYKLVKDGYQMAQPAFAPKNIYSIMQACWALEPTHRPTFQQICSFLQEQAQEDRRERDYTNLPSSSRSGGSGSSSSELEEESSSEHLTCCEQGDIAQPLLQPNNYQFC

[15] = target: T2, BCR/ABL p210 fusion protein (Homo sapiens, UniProt A1Z199); assay: Inhibition of BCR/ABL p210 fusion protein mediated signaling pathways assessed as reduction in Stat5 phosphorylation at Y694 in human K562 cells at 0.01 to 3 uM measured after 2 hrs by immunoblotting; type: cell-based
T2 sequence (A1Z199 1-97): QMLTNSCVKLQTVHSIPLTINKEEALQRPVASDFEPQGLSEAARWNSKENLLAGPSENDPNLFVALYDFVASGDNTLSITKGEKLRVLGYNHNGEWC
Outline: (§3)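 After an ice-cold PBS wash, cells were lysed in RIPA buffer (50 mM Tris pH 8.0) with protease and phosphatase inhibitors, and protein was quantified by BCA. Lysates were run on SDS-PAGE, transferred to PVDF and blocked in 5% milk/TBST. Phospho- and total proteins were probed by immunoblot with ECL detection; β-actin served as loading control.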

[16] = Anticancer activity against human GISTT1 cells xenografted in nu/nu mouse assessed as tumor weight at 25 mg/kg, po administered daily via oral gavage measured 21 days post compound treatment (reference value: 2.86 g)
BaF3 = assay: Inhibition of BCR/ABL p210 fusion protein M356T mutant (unknown origin) expressed in BAF3 cells assessed as growth inhibition measured after 72 hrs by CellTiter-Glo or CCK8 assay; type: cell-based; settings: Homo sapiens
Outline: as §1

K562 = assay: Induction of apoptosis in human K562 cells assessed as cleavage of PARP at 0.1 to 3 uM by Western blot analysis; type: functional, cell-based
Outline: as §2

[17] = Cell cycle arrest in human GISTT1 cells assessed as accumulation at G0/G1 phase at 0.3 uM after 24 hrs by propidium iodide/RNase staining based flow cytometry; type: functional
Outline: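 Cells were exposed to serially diluted compound, then fixed in cold 70% ethanol overnight at -20 °C. They were stained with PI/RNase buffer for DNA-content cell-cycle analysis.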

MEG-01 = assay: Induction of apoptosis in human MEG01 cells assessed as cleavage of PARP at 0.1 to 3 uM by Western blot analysis; type: functional, cell-based
Outline: as §2

[18] = target: T2, BCR/ABL p210 fusion protein; assay: Inhibition of BCR/ABL p210 fusion protein autophosphorylation at Y245 in human KU812 cells at 0.01 to 3 uM measured after 2 hrs by immunoblotting; type: cell-based
Outline: as §3

GISTT1 [19] = assay: Induction of apoptosis in human GISTT1 cells assessed as increase in cleaved caspase-3 level at 0.1 to 3 uM by Western blot analysis; type: functional, cell-based
Outline: as §2

T1 sequence (P10721 whole entry): as the sequence (P10721 whole entry L576P, the tested form may be a part) above, with P576L counted along it

inhibition [1]: Active | inhibition [2]: Active | inhibition [3]: Active
Compound: Cc1ccc(NC(=O)c2ccc(CN3CCN(C)CC3)cc2)cc1Nc1nccc(-c2cccnc2)n1 [IMATINIB]

GI50 [4]: 221 nM | Activity [5]: 0.45% | GI50 [6]: 1850 nM | AUC(0-t) [8]: 2420 ng·h/mL | GI50 [10]: 14 nM | IC50 [12]: 325 nM | Activity [14]: 0.3% | inhibition [15]: Active | GI50 (BaF3): 270 nM | inhibition [18]: Active
Compound: Cc1ccc(C(=O)N2CCC(Oc3cc(NC(=O)c4ccc(CN5CCN(C)CC5)c(C(F)(F)F)c4)ccc3C)CC2)cn1
Activity (KU812 cell line): Active | Activity (GISTT1 [7]): Active | GI50 [9]: 56 nM | Activity [11]: 2.19 g | Activity (GIST882): Active | TGI (GISTT1 [13]): Dose-dependent effect | Activity [16]: 2.2 g | Activity (K562): Active | Activity [17]: Active | Activity (MEG-01): Active | Activity (GISTT1 [19]): Active
